Experimental data reported in ChEMBL document CHEMBL1129445 (J Med Chem, 1996).

Experiments:
[1] = biological target: T1, Inosine-5'-monophosphate dehydrogenase 2 (Homo sapiens, UniProt P12268); assay: Inhibition of human recombinant type II Inosine Monophosphate Dehydrogenase. at pH 8.0
Summary of the method: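 Recombinant human type II IMPDH (12.5-25 pmol) in 0.1 M Tris-HCl pH 8.0, 0.1 M KCl, 3 mM EDTA, 100 μg/mL BSA. […] IC50 fitted with a Hill equation, fractional activity = V0/[(I/IC50)^n + 1].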

[2] = organism: Homo sapiens; assay: Inhibition of human Lymphocyte proliferation. The IC50 values were determined by interpolation using cubic spline determination.; format: functional
Summary of the method: (§1)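 Human PBMC are isolated on Ficoll from heparinized blood and plated at 2 × 10^5 cells/well in RPMI-1640 with 5% FCS. Cells are stimulated with PHA (10 μg/mL final) and given compound at time 0, at 4-6 concentrations between 0.001 and 20 μM (tested to 10 μM). Cultures run in quadruplicate for 72 h at 37 °C, 7% CO2, with [3H]thymidine (0.5 μCi/well) for the last 6 h. IC50 by cubic-spline interpolation of the means.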

[3] = organism: Mus musculus; assay: Compound was tested for its % Inhibition of Murine PFC response in Mice; format: functional
[4] = biological target: T1, Inosine-5'-monophosphate dehydrogenase 2; assay: Inhibition of human recombinant inosine monophosphate dehydrogenase type II.
Summary of the method: (§2)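 Reactions are run either at pH 7.4 (0.1 M K phosphate, 0.5 M KCl, 3 mM EDTA, 10 μg/mL BSA) or at pH 8.0 (0.1 M Tris-HCl, 0.1 M KCl, 3 mM EDTA, 100 μg/mL BSA). DMSO ≤10%, compounds tested up to 100 μM. IC50 from fit of fractional activity = V0/[(I/IC50)^n + 1].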

[5] = organism: Homo sapiens; assay: Inhibition of human Lymphocyte proliferation. The IC50 values were determined by interpolation using the cubic spline determination at 10 uM; format: functional; summary of the method: as §1
[6] = biological target: T1, Inosine-5'-monophosphate dehydrogenase 2; assay: Inhibition of human recombinant type II Inosine Monophosphate Dehydrogenase at 100 uM; summary of the method: as §2
[7] = system: Mus musculus; assay: Tested for the inhibition of murine PFC response at 100 mg/kg dose; format: functional
[8] = organism: Homo sapiens; assay: Compound was tested for inhibition of human Lymphocyte proliferation. The IC50 values were determined by interpolation using the cubic spline determination at 10 uM; format: functional; summary of the method: as §1
[9] = system: Mus musculus; assay: Tested for the inhibition of murine PFC response at 25 mg/kg dose; format: functional
[10] = system: Mus musculus; assay: Tested for the inhibition of murine PFC response at 12.5 mg/kg dose; format: functional

Row | IC50 [4] | Compound | IC50 [2] | further results
1 |  | COc1c(C/C=C(\C)CCC(=O)O)c(O)c2c(c1OC)COC2=O | 130 nM | IC50 [1]: 126 nM; Inhibition [3]: 49%
2 | 140 nM | COc1c(C)c2c(c(O)c1C/C=C(\C)CCC(=O)O)C(=O)CC2 | 830 nM | 
3 | 1120 nM | COc1c(C)c(C)c(C=O)c(O)c1C/C=C(\C)CCC(=O)O | 10000 nM | 
4 | 534 nM | COc1c(C)c(C)c(C#N)c(O)c1C/C=C(\C)CCC(=O)O | 1700 nM | 
5 |  | C/C(=C\Cc1cc(C)c2c(c1O)C(=O)OC2)CCC(=O)O |  | IC50 [1]: 6960 nM
6 |  | COc1c(C)c(C)c(O)c(Cl)c1C/C=C(\C)CCC(=O)O |  | IC50 [5]: > 10000 nM; IC50 [6]: 2880 nM
7 | 489 nM | COc1c(C)c(C)c(Cl)c(N)c1C/C=C(\C)CCC(=O)O | 4100 nM | inhibition in vivo at 100 mg/kg [7]: 42%
8 | 1080 nM | COc1c(C)c(C)c(F)c(O)c1C/C=C(\C)CCC(=O)O | 4100 nM | 
9 |  | COc1c(C)c(C)c(C#N)c(Cl)c1C/C=C(\C)CCC(=O)O |  | IC50 [5]: > 10000 nM; IC50 [6]: 681 nM
10 |  | COc1c(C)c(C)c(Cl)c(C)c1C/C=C(\C)CCC(=O)O |  | IC50 [5]: > 10000 nM; IC50 [6]: 1700 nM
11 |  | CCOc1c(C)c2c(c(O)c1C/C=C(\C)CCC(=O)O)C(=O)OC2 | 430 nM | IC50 [1]: 89.8 nM
12 |  | COc1c(C)c(C)c(F)c(F)c1C/C=C(\C)CCC(=O)O |  | IC50 [5]: > 10000 nM; IC50 [6]: 1380 nM
13 |  | CO/N=C/c1c(C)c(C)c(OC)c(C/C=C(\C)CCC(=O)O)c1O |  | IC50 [6]: 52800 nM; IC50 [8]: > 10000 nM
14 | 184 nM | COc1c(C)c(C)c([N+](=O)[O-])c(O)c1C/C=C(\C)CCC(=O)O |  | 
15 |  | COc1c(C)c(C)c(/C=N/O)c(O)c1C/C=C(\C)CCC(=O)O |  | IC50 [6]: 11900 nM; IC50 [8]: > 10000 nM
16 | 130 nM | C/C(=C\Cc1c(O)c2c(c(C)c1-c1ccccc1)COC2=O)CCC(=O)O | 2800 nM | 

Row | IC50 [4] | Compound | IC50 [2] | further results
17 | 33.5 nM | COc1c(C)c(C)c(Cl)c(O)c1C/C=C(\C)CCC(=O)O | 200 nM | inhibition in vivo at 25 mg/kg [9]: 0%; inhibition in vivo at 12.5 mg/kg [10]: 0%; inhibition in vivo at 100 mg/kg [7]: 83%
18 |  | COc1c(Br)c2c(c(O)c1C/C=C(\C)CCC(=O)O)C(=O)OC2 | 4000 nM | IC50 [1]: 975 nM
19 | 51800 nM | COc1c(C)c(C)cc(O)c1C/C=C(\C)CCC(=O)O |  | 
20 |  | COc1c(C)c(C)c(Cl)c(Cl)c1C/C=C(\C)CCC(=O)O |  | IC50 [5]: > 10000 nM; IC50 [6]: 557 nM
21 |  | COc1c(C/C=C(\C)CCC(=O)O)c(O)c2c(c1C(N)=O)COC2=O | > 10000 nM | IC50 [1]: > 100000 nM
22 | 592 nM | COc1c(C)c(C)c(I)c(O)c1C/C=C(\C)CCC(=O)O | 4900 nM | 
23 | 17000 nM | COc1c(C/C=C(\C)CCC(=O)O)cc(N)c(C)c1C |  | 
24 |  | CCc1c2c(c(O)c(C/C=C(\C)CCC(=O)O)c1OC)C(=O)OC2 | 3000 nM | IC50 [1]: 410 nM
25 | 462 nM | COc1c(C)c(C)c(Br)c(N)c1C/C=C(\C)CCC(=O)O | 4100 nM | inhibition in vivo at 100 mg/kg [7]: 30%
26 | 36.7 nM | COc1c(C)c(C)c(Br)c(O)c1C/C=C(\C)CCC(=O)O | 280 nM | inhibition in vivo at 100 mg/kg [7]: 5%
27 | 69.3 nM | C/C(=C\Cc1c(C)c(C)c(C)c(Cl)c1O)CCC(=O)O | 360 nM | 
28 |  | COc1c(C)c(C)c(F)c(Cl)c1C/C=C(\C)CCC(=O)O |  | IC50 [5]: > 10000 nM; IC50 [6]: 11800 nM
29 | 15500 nM | C/C(=C\Cc1c(O)c2c(c(C)c1C#N)COC2=O)CCC(=O)O | > 10000 nM | 
30 |  | COc1c(C)c2c(c(O)c1C/C=C(\C)CCC(=O)O)C(=O)OC2C (configuration not stated) | 600 nM | IC50 [1]: 420 nM
31 | 14800 nM | COc1c(C)c(C)c(C#N)c(N)c1C/C=C(\C)CCC(=O)O | 4100 nM | 
32 |  | COc1c(C)c(C)c(Br)c(Cl)c1C/C=C(\C)CCC(=O)O |  | IC50 [5]: > 10000 nM; IC50 [6]: 1040 nM
